Measured values taken from BindingDB's records for doi:10.1021/jm990004i (Imperial College, 1999).

biological target: T1, Carboxypeptidase G2 (Pseudomonas aeruginosa (strain ATCC 15692 / DSM 22644 / CIP 104116 / JCM 14847 / LMG 12228 / 1C / PRS 101 / PAO1), UniProt Q9I056); assay: Inhibitory activity against bacterial carboxypeptidase G2 by Dixon plot assay
T1 sequence (Q9I056 whole entry): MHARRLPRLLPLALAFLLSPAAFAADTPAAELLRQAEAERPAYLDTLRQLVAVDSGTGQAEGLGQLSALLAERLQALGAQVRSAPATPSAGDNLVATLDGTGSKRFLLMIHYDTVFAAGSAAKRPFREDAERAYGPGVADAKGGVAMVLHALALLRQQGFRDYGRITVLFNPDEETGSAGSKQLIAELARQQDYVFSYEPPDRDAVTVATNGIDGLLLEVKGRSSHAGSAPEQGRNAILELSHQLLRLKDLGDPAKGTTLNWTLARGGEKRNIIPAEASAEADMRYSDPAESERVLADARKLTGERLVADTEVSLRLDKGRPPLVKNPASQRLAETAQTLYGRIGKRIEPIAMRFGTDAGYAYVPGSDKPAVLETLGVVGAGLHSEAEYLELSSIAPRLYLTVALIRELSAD
In short: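 Bacterial CPG2 (10 μL stock, 0.1 U) started with 990 μL methotrexate solutions at several concentrations plus inhibitor 0–3.0 μM, in 0.1 M Tris-HCl pH 7.3 with 0.1 mM ZnCl2, 37 °C. Initial rate of absorbance decrease at 320 nm (methotrexate ε 8300). Apparent Ki read from Dixon plot of 1/V against inhibitor concentration.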

Going from `Cc1ccc(SC(=O)NC(CCC(=O)O)C(=O)O)cc1` (stereo unspecified) [2-p-Tolylsulfanylcarbonylamino-pentanedioic acid] to `Nc1ccc(SC(=O)NC(CCC(=O)O)C(=O)O)cc1` (stereo unspecified) [2-(4-Amino-phenylsulfanylcarbonylamino)-pentanedioic acid], the Ki rises from 1.05 µM to 5.8 µM (5.5-fold). The first binds more tightly here.

First: COc1cccc(SC(=O)NC(CCC(=O)O)C(=O)O)c1 (stereo unspecified) [2-(3-Methoxy-phenylsulfanylcarbonylamino)-pentanedioic acid]
Second: Nc1cccc(SC(=O)NC(CCC(=O)O)C(=O)O)c1 (stereo unspecified) [2-(3-Amino-phenylsulfanylcarbonylamino)-pentanedioic acid]
The Ki of the first is 2.3-fold lower: 1.07 µM for the first, 2.5 µM for the second. The first binds more tightly here.

Compared with `O=C(O)CCC(NC(=O)Sc1cc[n+]([O-])cc1)C(=O)O` (stereo unspecified) [2-(1-Oxy-pyridin-4-ylsulfanylcarbonylamino)-pentanedioic acid], `COc1ccc(SC(=O)N[C@H](CCC(=O)O)C(=O)O)cc1` [(R)-2-(4-Methoxy-phenylsulfanylcarbonylamino)-pentanedioic acid] is 550-fold lower in Ki: 165 µM for the first, 0.3 µM for the second. The second binds more tightly here.
